Reference: ChEMBL document CHEMBL4145451, “1,3,5-triazaspiro[5.5]undeca-2,4-dienes as selective Mycobacterium tuberculosis dihydrofolate reductase inhibitors with potent whole cell activity” (Eur J Med Chem, 2018)
Values after ≈ are worked out from the molar mass of the structure shown.

Experiments:
Dihydrofolate reductase [1] = target: T1, Dihydrofolate reductase (Homo sapiens, UniProt P00374); assay: Inhibition of human DHFR assessed as reduction in consumption of NADPH using DHF as substrate by fluorescence method
T1 sequence (P00374 whole entry): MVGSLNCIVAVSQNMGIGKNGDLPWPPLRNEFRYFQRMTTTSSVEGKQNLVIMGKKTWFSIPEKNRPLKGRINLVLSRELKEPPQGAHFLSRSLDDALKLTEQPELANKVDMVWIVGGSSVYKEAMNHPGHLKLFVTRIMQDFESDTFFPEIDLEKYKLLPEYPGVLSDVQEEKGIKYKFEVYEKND

[2] = system: Mycobacterium tuberculosis; assay: Antimycobacterial activity against Mycobacterium tuberculosis H37Rv infected in human THP1 cells after 5 days by Steady-Glo luminescence assay; type: functional; settings: 120 h
Dihydrofolate reductase [3] = target: T2, Dihydrofolate reductase (Mycobacterium tuberculosis, UniProt P9WNX1); assay: Inhibition of Mycobacterium tuberculosis H37Rv DHFR expressed in Escherichia coli assessed as reduction in consumption of NADPH using DHF as substrate by fluorescence method
T2 sequence (P9WNX1 whole entry): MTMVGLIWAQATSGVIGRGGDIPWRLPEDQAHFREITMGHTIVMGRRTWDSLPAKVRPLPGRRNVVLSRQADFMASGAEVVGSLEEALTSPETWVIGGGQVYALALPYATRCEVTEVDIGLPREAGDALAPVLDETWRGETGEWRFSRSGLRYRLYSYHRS

Dihydrofolate reductase [4] = target: T2, Dihydrofolate reductase; assay: Inhibition of Mycobacterium tuberculosis His-tagged DHFR assessed as reduction in consumption of NADPH using DHF as substrate measured every 30 secs over 6 mins by spectrophotometric method
Dihydrofolate reductase [5] = target: T1, Dihydrofolate reductase; assay: Inhibition of human DHFR assessed as reduction in consumption of NADPH using DHF as substrate incubated for 3 mins measured for 2 mins by spectrophotometric method
[6] = Cytotoxicity against African green monkey Vero cells by MTT assay; type: cell-based; settings: chlorocebus sabaeus
[7] = system: Mycobacterium tuberculosis; assay: Antimycobacterial activity against Mycobacterium tuberculosis H37Rv by resazurin dye based two-fold dilution assay; type: functional
Dihydrofolate reductase [8] = target: T2, Dihydrofolate reductase; assay: Inhibition of Mycobacterium tuberculosis H37Rv DHFR assessed as reduction in consumption of NADPH using DHF as substrate incubated for 3 mins measured for 2 mins by spectrophotometric method
Dihydrofolate reductase [9] = target: T1, Dihydrofolate reductase; assay: Inhibition of human DHFR
A549 = assay: Cytotoxicity against human A549 cells; type: cell-based
[10] = Cytotoxicity against human HepG2 cells assessed as reduction in cell viability by MTS assay; type: cell-based
Outline: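 HepG2 cells were grown in DMEM with 10% heat-inactivated FBS at 37 °C and 5% CO2, then exposed to 2-fold serially diluted compound. Viability was read by MTS absorbance at 490 nm. CC50 is the concentration giving a 50% viability drop, taken from the absorbance-versus-concentration plot. Triton X-100 was the positive control. Means of 3 independent experiments.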

[11] = Selectivity index, ratio of IC50 for inhibition of recombinant human DHFR to IC50 for inhibition of Mycobacterium tuberculosis His-tagged DHFR
Outline: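 Spectrophotometric DHFR assay at room temperature in 0.15 M potassium phosphate, pH 7, with 50 µM DHF, 60 µM NADPH and 1.5 × 10^-3 units recombinant human DHFR or 0.3 ng/mL recombinant Mtb DHFR, plus serial inhibitor concentrations in DMSO. NADPH use is followed at 340 nm every 30 s for 6 min. Slope versus uninhibited gives % inhibition, and IC50 comes from log-dose curves. SI = human IC50 / Mtb IC50.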

[12] = Half life in female rat liver microsomes at 3 uM preincubated for 5 mins followed by NADPH addition measured up to 45 mins by LC-MS/MS analysis; type: ADME, microsome
Outline: (§1)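 Compound (final 3 µM) was incubated with male or female rat liver microsomes (0.3 mg protein/mL) in 0.1 M phosphate pH 7.4. After a 5 min pre-incubation at 37 °C, NADPH (final 1 mM) was added to start the reaction. Samples were taken at 0, 5, 10, 15, 30 and 45 min and the remaining compound was quantified by LC-MS.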

[13] = Intrinsic clearance in female rat liver microsomes at 3 uM preincubated for 5 mins followed by NADPH addition measured up to 45 mins by LC-MS/MS analysis; type: ADME, microsome; settings: read-out: CLH; outline: as §1
[14] = Hemolytic activity in human RBC after 24 hrs; type: ADME, cell-based, Erythrocyte; settings: red blood cells (erythrocytes), read-out: LC50
Outline: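 Red blood cells were PBS-washed and resuspended at 10^6/mL, then incubated 24 h with compound. After centrifugation at 1000 g for 10 min, supernatant absorbance was read at 540 nm. PBS served as the negative control and 0.1% Triton X-100 as the positive control. Reported as LC50.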

[15] = system: Mycobacterium tuberculosis; assay: Antimycobacterial activity against Mycobacterium tuberculosis H37Rv after 10 days by broth dilution method; type: functional; settings: 240 h
Outline: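 Broth microdilution. Mid-log cultures (OD600 0.4–0.6) were diluted and added to 2-fold serial compound dilutions in DMSO, giving a final 5 × 10^5 CFU/mL in 7H9-albumin-dextrose-catalase-glycerol-Tween 80. Plates were sealed and incubated at 37 °C for 10 days with shaking at 80 rpm. OD600 was read; MIC50 and MIC90 are the lowest concentrations giving 50% and 90% growth inhibition. Rifampicin and DMSO served as controls. Means of 3 independent experiments.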

[16] = Aqueous solubility of compound in pH 7.4 solution after 90 mins by UV method; type: physicochemical; settings: aqueous solution pH 7.4, pH 7.4
Outline: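 Compound was diluted from a 10 mM DMSO stock to final 3.13–100 µM in 45 mM ethanolamine/potassium dihydrogen phosphate/potassium acetate buffer, pH 7.4. After 90 min at room temperature the solution was filtered and diluted with acetonitrile and buffer. Absorbance was read at 330 nm.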

[17] = Selectivity index, ratio of CC50 for cytotoxicity against human HepG2 cells to MIC90 for antimycobacterial activity against Mycobacterium tuberculosis H37Rv; type: toxicity, cell-based; settings: HepG2 cells versus Mycobacterium tuberculosis H37Rv, read-out: Selectivity Index
Outline: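 H37Rv grown to mid-log (OD600 0.4–0.6), 5 × 10^5 CFU/mL, in supplemented 7H9 with 2-fold compound dilutions (DMSO), 10 days at 37 °C shaken. MIC90 is the lowest concentration giving 90% inhibition by OD600. HepG2 cells in DMEM/10% FBS are exposed to 2-fold dilutions, and CC50 (50% viability loss) is read by MTS absorbance at 490 nm. SI = CC50/MIC90. Means of 3 independent experiments.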

Dihydrofolate reductase [18] = target: T1, Dihydrofolate reductase; assay: Inhibition of recombinant human DHFR assessed as reduction in consumption of NADPH using DHF as substrate measured every 30 secs over 6 mins by spectrophotometric method
[19] = Half life in male rat liver microsomes at 3 uM preincubated for 5 mins followed by NADPH addition measured up to 45 mins by LC-MS/MS analysis; type: ADME, microsome; outline: as §1
[20] = Intrinsic clearance in male rat liver microsomes at 3 uM preincubated for 5 mins followed by NADPH addition measured up to 45 mins by LC-MS/MS analysis; type: ADME, microsome; settings: read-out: CLH; outline: as §1
Dihydrofolate reductase [21] = target: T2, Dihydrofolate reductase; assay: Inhibition of Mycobacterium tuberculosis H37Rv DHFR expressed in Escherichia coli BL21(DE3) assessed as reduction in consumption of NADPH using DHF as substrate preincubated for 1 min followed by DHF addition and measured for 2 mins by spectrophotometric method
[22] = system: Mycobacterium tuberculosis; assay: Antimycobacterial activity against GFP-fused Mycobacterium tuberculosis H37Rv after 7 days BacTiter-Glo assay; type: functional; settings: 168 h

N#Cc1ccc(Cn2ccc3c4c(N)nc(N)nc4ccc32)cc1
IC50 (Dihydrofolate reductase [1]): 0.0068 µM | MIC90 [2]: 0.5 µM (≈ 0.157 µg/mL) | IC50 (Dihydrofolate reductase [3]): 0.0101 µM

Cl.NC1=NC2(CCCCC2)N(Cc2cn(CCCCCOc3ccc4oc(=O)ccc4c3)nn2)C(N)=N1
IC50 (Dihydrofolate reductase [4]): > 100 µM

Cc1c(Cc2ccccc2Br)cnc2nc(N)nc(N)c12
IC50 (Dihydrofolate reductase [1]): 0.0076 µM | MIC90 [2]: 1.3 µM (≈ 0.447 µg/mL) | IC50 (Dihydrofolate reductase [3]): 0.0082 µM

Nc1nc(N)nc(-c2ccc(OCc3cccc(Cl)c3)cc2)n1
IC50 (Dihydrofolate reductase [5]): 72.5 µM | CC50 [6]: 387 µM | MIC [7]: 1.57 µM (≈ 0.515 µg/mL) | IC50 (Dihydrofolate reductase [8]): 5.62 µM

NC1=NC2(CCCCC2)N(Cc2ccc(Cl)cc2)C(N)=N1
IC50 (Dihydrofolate reductase [9]): > 100 µM | IC50 (A549): > 100 µM

Cl.NC1=NC2(CCCCC2)N(c2ccc(OCc3cn(CCCOc4ccc5ccc(=O)oc5c4)nn3)cc2)C(N)=N1
CC50 [10]: > 100 µM | Ratio IC50 [11]: 8.95 | half-life at 3 µM [12]: 4.51 h | microsomal CLint at 3 µM [13]: 8.6 µL/min/mg | HC50 at 24 h [14]: > 100 µM | IC50 (Dihydrofolate reductase [4]): 1.34 µM | MIC50 [15]: 0.01 µM | MIC90 [15]: 0.025 µM | solubility at 1.5 h [16]: > 100 µM | selectivity ratio [17]: > 4000 | IC50 (Dihydrofolate reductase [18]): 12 µM | half-life at 3 µM [19]: 1.39 h | microsomal CLint at 3 µM [20]: 27.8 µL/min/mg

Nc1nc(N)nc(-c2ccc(OCc3ccc(Cl)cc3)cc2)n1
IC50 (Dihydrofolate reductase [5]): 83.3 µM | CC50 [6]: 333 µM | MIC [7]: 1.76 µM (≈ 0.577 µg/mL) | IC50 (Dihydrofolate reductase [8]): 5.17 µM

CCOC(=O)CC[C@H](NC(=O)c1ccc(N(C)Cc2cnc3nc(N)nc(N)c3n2)cc1)C(=O)OCC
IC50 (Dihydrofolate reductase [21]): 0.03 µM | MIC90 [22]: 0.6 µM (≈ 0.306 µg/mL)

COC(=O)CC[C@H](NC(=O)c1ccc(N(C)Cc2cnc3nc(N)nc(N)c3n2)cc1)C(=O)OC
IC50 (Dihydrofolate reductase [21]): 0.05 µM | MIC90 [22]: 0.2 to 0.4 µM (≈ 0.0965 to 0.193 µg/mL)

Cl.NC1=NC2(CCCCC2)N(c2ccc(OCc3cn(CCCc4ccccc4)nn3)cc2)C(N)=N1
Ratio IC50 [11]: 0.63 | IC50 (Dihydrofolate reductase [4]): 5.82 µM | IC50 (Dihydrofolate reductase [18]): 3.67 µM

COc1ccc(-c2nc3c(N)nc(N)nc3nc2C(C)C)cc1
IC50 (Dihydrofolate reductase [1]): 0.382 µM | MIC90 [2]: 2.9 µM (≈ 0.9 µg/mL) | IC50 (Dihydrofolate reductase [3]): 0.0545 µM

Cl.NC1=NC2(CCCCC2)N(c2ccc(OCc3cn(CCCCOc4ccc5ccc(=O)oc5c4)nn3)cc2)C(N)=N1
CC50 [10]: > 100 µM | Ratio IC50 [11]: 18.7 | half-life at 3 µM [12]: 1.89 h | microsomal CLint at 3 µM [13]: 20.4 µL/min/mg | HC50 at 24 h [14]: > 100 µM | IC50 (Dihydrofolate reductase [4]): 0.82 µM | MIC50 [15]: 0.01 µM | MIC90 [15]: 0.025 µM | solubility at 1.5 h [16]: 95.8 µM | selectivity ratio [17]: > 4000 | IC50 (Dihydrofolate reductase [18]): 15.3 µM | half-life at 3 µM [19]: 0.983 h | microsomal CLint at 3 µM [20]: 39.2 µL/min/mg
